Laboratory results: ChEMBL document CHEMBL4368903, “Identification of GSK3186899/DDD853651 as a Preclinical Development Candidate for the Treatment of Visceral Leishmaniasis” (J Med Chem, 2019)
Converted amounts (≈) assume the structure as drawn. The source made the active and inactive calls. The calls are words filed in the database; no cut-off is given here.

Legend:
Leishmania donovani [1] = assay: Antileishmanial activity against Leishmania donovani […] in human THP1 cells by intramacrophage assay; format: functional, organism-based; settings: Leishmania donovani, THP-1
[2] = Toxicity in Crl:WI(Han) rat assessed as kidney vacuolation at 300 mg/kg/day, po via gavage for 7 days by histological analysis; format: organism-based; settings: in vivo, 168 h
Outline: (§1)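 Male Crl:WI(Han) rats received compound by oral gavage in a 7-day repeat-dose study at 100, 300 and 1000 mg/kg/day. Endpoints were in-life clinical signs (food consumption, body weight, piloerection), macroscopic observations, histopathology, clinical pathology and liver gene expression profiling.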

[3] = Toxicity in Crl:WI(Han) rat assessed as reduction in food consumption at 1000 mg/kg/day, po via gavage for 7 days; format: organism-based; settings: in vivo, 168 h; outline: as §1
[4] = Kinetic aqueous solubility of the compound in phosphate buffer at pH 7.4 by CLND assay; format: physicochemical; settings: phosphate buffer, read-out: Kinetic_solubility
Outline: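 From 10 mM DMSO stock diluted 1:20 into pH 7.4 PBS, equilibrated 1 h at RT, filtered. Filtrate quantified by calibrated flow-injection CLND. Dynamic range 1–500 μM.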

[5] = Cardiotoxicity in Crl:WI(Han) rat up to 600 mg/kg, po via gavage; format: toxicity, organism-based; settings: in vivo
[6] = Toxicity in Crl:WI(Han) rat assessed as stomach distension at 100 to 1000 mg/kg/day, po via gavage for 7 days; format: organism-based; settings: in vivo, 168 h; outline: as §1
[7] = molecular target: Cyclin-dependent kinase 2 (Homo sapiens) (UniProt P24941); assay: Inhibition of human CDK2 by kinobeads-based assay
CYP1A1 = assay: Toxicity in Crl:WI(Han) rat assessed as increase in CYP1A1 gene expression in liver at 100 to 1000 mg/kg/day, po via gavage for 7 days; format: organism-based; settings: Crl:WI(Han), liver, read-out: FC
Outline: (§2)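 Male Crl:WI(Han) rats given oral gavage daily for 7 days at 100, 300 and 1000 mg/kg/day. Clinical signs, macroscopic findings, clinical pathology versus controls, and a liver gene expression panel for hepatic toxicity mechanisms.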

[8] = Toxicity in rabbit cardiac ventricular wedge assessed as QT shortening at 10 uM relative to control; format: tissue-based, Oryctolagus cuniculus, Cardiac ventricle
[9] = molecular target: Voltage-gated inwardly rectifying potassium channel KCNH2 (Homo sapiens, UniProt Q12809); assay: Inhibition of human ERG by patch clamp assay
Chain of Voltage-gated inwardly rectifying potassium channel KCNH2 (Q12809 whole entry): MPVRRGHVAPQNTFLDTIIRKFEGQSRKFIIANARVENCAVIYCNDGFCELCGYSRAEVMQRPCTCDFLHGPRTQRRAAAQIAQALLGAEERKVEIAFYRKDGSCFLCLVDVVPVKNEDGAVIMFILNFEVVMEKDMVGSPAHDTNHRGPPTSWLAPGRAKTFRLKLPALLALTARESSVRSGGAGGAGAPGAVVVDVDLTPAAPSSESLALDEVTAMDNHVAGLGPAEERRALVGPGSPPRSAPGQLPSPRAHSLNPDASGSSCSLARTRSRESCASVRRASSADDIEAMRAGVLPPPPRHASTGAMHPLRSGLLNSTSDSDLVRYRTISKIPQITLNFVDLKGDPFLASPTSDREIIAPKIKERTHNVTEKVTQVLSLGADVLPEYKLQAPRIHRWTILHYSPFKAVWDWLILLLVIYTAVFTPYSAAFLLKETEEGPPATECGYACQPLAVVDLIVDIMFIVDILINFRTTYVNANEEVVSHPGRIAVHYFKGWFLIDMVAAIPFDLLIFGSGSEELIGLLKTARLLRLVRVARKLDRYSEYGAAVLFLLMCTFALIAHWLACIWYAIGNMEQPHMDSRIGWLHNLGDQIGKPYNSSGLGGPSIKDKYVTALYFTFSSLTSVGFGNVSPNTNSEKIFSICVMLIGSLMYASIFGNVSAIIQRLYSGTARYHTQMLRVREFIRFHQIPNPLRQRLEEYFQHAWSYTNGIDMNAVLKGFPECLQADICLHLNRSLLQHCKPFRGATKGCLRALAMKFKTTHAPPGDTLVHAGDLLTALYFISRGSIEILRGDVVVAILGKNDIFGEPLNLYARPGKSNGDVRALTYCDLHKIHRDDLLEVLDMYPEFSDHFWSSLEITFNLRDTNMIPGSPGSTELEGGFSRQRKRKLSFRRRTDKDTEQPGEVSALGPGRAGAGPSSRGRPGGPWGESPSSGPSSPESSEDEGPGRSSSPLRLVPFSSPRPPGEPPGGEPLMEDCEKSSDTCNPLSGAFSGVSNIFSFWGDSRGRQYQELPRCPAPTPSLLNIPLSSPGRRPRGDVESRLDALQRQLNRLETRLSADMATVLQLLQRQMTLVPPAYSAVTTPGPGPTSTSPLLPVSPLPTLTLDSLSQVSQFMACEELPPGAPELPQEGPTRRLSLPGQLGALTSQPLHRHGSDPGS

Cytochrome P450 3A4 = Cytochrome P450 3A4 (Homo sapiens, UniProt P08684); assay: Inhibition of CYP3A4 in human liver microsomes using midazolam as substrate preincubated for 20 mins followed by substrate addition and measured after 5 mins by LC-MS/MS analysis; format: ADME
Chain of Cytochrome P450 3A4 (P08684 whole entry): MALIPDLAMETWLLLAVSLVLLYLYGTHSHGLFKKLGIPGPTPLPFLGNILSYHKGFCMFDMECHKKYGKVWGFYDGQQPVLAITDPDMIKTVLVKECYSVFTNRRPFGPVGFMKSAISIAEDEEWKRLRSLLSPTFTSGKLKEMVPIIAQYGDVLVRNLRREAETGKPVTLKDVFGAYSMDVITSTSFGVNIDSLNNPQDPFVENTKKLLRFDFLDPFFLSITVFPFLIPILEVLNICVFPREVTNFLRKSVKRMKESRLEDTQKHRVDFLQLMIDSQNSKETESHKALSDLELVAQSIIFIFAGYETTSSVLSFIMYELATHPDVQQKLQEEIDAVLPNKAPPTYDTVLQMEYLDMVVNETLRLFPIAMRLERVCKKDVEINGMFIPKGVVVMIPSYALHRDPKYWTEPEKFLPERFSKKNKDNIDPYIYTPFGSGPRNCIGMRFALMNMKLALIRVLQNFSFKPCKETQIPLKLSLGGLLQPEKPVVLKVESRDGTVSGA
Outline: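 Pooled human liver microsomes (final 0.1 mg/mL) with midazolam marker substrate, monitoring CYP3A4-specific metabolite. Test compound at eight concentrations, 0.1–100 μM, final organic ≤0.5%. Preincubated at 37 °C for 20 min, then substrate or cofactor added and incubated 5 min at 37 °C. Stopped with ice-cold acetonitrile; LC-MS/MS read-out gives pIC50.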

[10] = Solubility of compound in fasted simulated intestinal fluid at 1 mg after 4 hrs by HPLC-UV analysis; format: physicochemical; settings: fasted simulated intestinal fluid
Outline: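 1 mg solid shaken in 1 mL FaSSIF (3 mM sodium taurocholate, 0.75 mM lecithin, phosphate buffer pH 6.5) at 900 rpm for 4 h at room temperature, then filtered. Supernatant quantified by HPLC-UV against single-point DMSO calibration. Range 1–1000 μg/mL.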

[11] = Toxicity in Crl:WI(Han) rat assessed as effect on liver gene expression in liver at 100 to 1000 mg/kg/day, po via gavage for 7 days; format: organism-based; settings: in vivo, 168 h; outline: as §2
[12] = Toxicity in Crl:WI(Han) rat assessed as irregular breathing at 1000 mg/kg/day, po via gavage for 7 days; format: organism-based; settings: in vivo, 168 h; outline: as §2
[13] = Toxicity in Crl:WI(Han) rat assessed as drug tolerability dose at 100 to 1000 mg/kg/day, po via gavage for 7 days; format: organism-based; settings: in vivo, read-out: Activity
Outline: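 Male Crl:WI(Han) rats dosed by oral gavage once daily in a 7-day repeat-dose study at 100, 300 and 1000 mg/kg/day. Tolerated doses judged from in-life and clinical signs, macroscopic observations, histopathology, clinical pathology and liver gene expression profiling versus controls.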

[14] = Toxicity in Crl:WI(Han) rat assessed as multiple organ changes at 1000 mg/kg/day, po via gavage for 7 days by histological analysis; format: organism-based; settings: in vivo, 168 h; outline: as §1
Leishmania donovani [15] = assay: Antileishmanial activity against Leishmania donovani LV9 amastigotes infected in BALB/c mouse assessed as suppression of parasite load within liver at 25 mg/kg, po administered bid for 10 days relative to control; format: functional
Outline: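 Female BALB/c mice, 5 per group, infected i.v. with about 2×10^7 L. donovani LV9 amastigotes harvested from infected hamster spleen. Oral dosing starts day 7 post-infection, in 0.5% HPMC/0.4% Tween 80/0.5% benzyl alcohol, or 10% DMSO/60% PEG400/30% water for the 5-day 50 mg/kg regimen. Dosing solutions made fresh daily. Killed day 14 (5-day) or 19 (10-day). Liver smears give LDU (amastigotes/500 nucleated cells × organ weight). Mean LDU compared with vehicle control gives % suppression.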

[16] = Mutagenicity in Salmonella typhimurium at 1500 ug/plate by Ames test; format: toxicity; settings: salmonella enterica subsp. enterica serovar typhimurium
[17] = Toxicity in Crl:WI(Han) rat at 100 to 1000 mg/kg/day, po via gavage for 7 days; format: organism-based; settings: in vivo, 168 h; outline: as §1
[18] = Toxicity in Crl:WI(Han) rat assessed as pancreas vacuolation at 300 mg/kg/day, po via gavage for 7 days by histological analysis; format: organism-based; settings: in vivo, 168 h; outline: as §1
[19] = Ratio of AUC (0 to 24 hrs) in conscious unrestrained telemetered Crl:WI(Han) rat at 300 mg/kg/day, po via gavage for 7 days measured on day 7 to AUC (0 to 24 hrs) in Leishmania donovani LV9 amastigotes infected BALB/c mouse at 25 mg/kg, po administered bid for 10 days measured on day 10; format: ADME, organism-based; settings: in vivo, read-out: TI
Outline: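 Index = AUC0–24 on day 7 of the rat study / AUC0–24 on day 10 of the mouse efficacy model. Rat arm: male Crl:WI(Han) rats, oral gavage once daily for 7 days at 100, 300 or 1000 mg/kg/day. Mouse arm: female BALB/c infected i.v. with ~2×10^7 L. donovani LV9 amastigotes, dosed orally twice daily for 10 days from day 7 post-infection in 0.5% HPMC, 0.4% Tween 80, 0.5% benzyl alcohol.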

[20] = Toxicity in Crl:WI(Han) rat assessed as piloerection at 1000 mg/kg/day, po via gavage for 7 days; format: organism-based; settings: in vivo, 168 h; outline: as §1
[21] = Intrinsic clearance in CD1 mouse liver microsomes at 0.5 uM after 3 to 30 mins in presence of NADPH by UPLC-MS/MS analysis; format: ADME, Microsome
Outline: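 0.5 μM compound with female CD1 mouse or human liver microsomes, started with excess NADPH in 50 mM potassium phosphate pH 7.4. Aliquots at 0, 3, 6, 9, 15 and 30 min quenched in acetonitrile with internal standard. UPLC-MS/MS; rate constant from exponential decay of compound/IS ratio. Verapamil as positive control.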

Lymphoma cell line = assay: Clastogenicity in mouse Lymphoma cells at 5 ug/ml; format: toxicity, cell-based
[22] = Therapeutic index, ratio of fCmax in conscious unrestrained telemetered Crl:WI(Han) rat at 300 mg/kg/day, po via gavage for 7 days measured on day 1 to fCmax in Leishmania donovani LV9 amastigotes infected BALB/c mouse at 25 mg/kg, po administered bid for 10 days measured on day 1; format: organism-based; settings: in vivo, read-out: TI
Outline: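 Index = free Cmax on day 1 of the rat cardiovascular study / free Cmax on day 1 of the mouse efficacy model. Rat arm: conscious, unrestrained, telemetered male CRL:WI(Han) rats given a single oral dose (up to 1000 mg/kg). Mouse arm: female BALB/c infected i.v. with L. donovani LV9 amastigotes, dosed orally twice daily from day 7 post-infection in 0.5% HPMC, 0.4% Tween 80, 0.5% benzyl alcohol.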

[23] = Dissociation constant, pKa of the compound by UV-spectroscopy; format: physicochemical
Outline: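 Sirius T3 acid–base titration with UV read-out: 5 μL of 10 mM sample, absorbance over 54 pH values in about 5 min. Methanol cosolvent with Yasuda–Shedlovsky extrapolation used when precipitation occurred.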

For `COc1ccccc1-c1n[nH]c2nc(N[C@H]3CC[C@H](NS(=O)(=O)CCC(F)(F)F)CC3)nc(OC)c12`, the EC50 (Leishmania donovani [1]) was 0.398 µM, the Activity [2] was “Toxic” and the Activity [3] was “Toxic”. For the same compound, the solubility kinetic [4] was 68 µM (≈ 35.9 µg/mL), the Activity [5] was “Non-Toxic” and the Activity [6] was “Toxic”. For the same compound, the inhibition [7] was “Active”, the fold induction at 168 h (CYP1A1) was 43 and the Activity [8] was 11.3%. It also gave an IC50 [9] of 17.5 µM, an IC50 (Cytochrome P450 3A4) of 6.31 µM and a solubility at 4 h [10] of 25 to 130 µg/mL (≈ 47.3 to 246 µM). The Activity [11] was “Non-Toxic”, the Activity [12] was “Toxic” and the MTD at 168 h [13] was 100 to 300 mg/kg. For the same compound, the Activity [14] was “Toxic”, the Activity (Leishmania donovani [15]) was greater than 95% and the Activity [16] was “Non-Toxic”. For the same compound, the Activity [17] was “Toxic”, the Activity [18] was “Toxic” and the selectivity ratio [19] was 19. For the same compound, the Activity [20] was “Toxic”, the CLH [21] was 1.1 mL/min/g and the Activity (Lymphoma cell line) was “Non-Toxic”. It also gave a selectivity ratio [22] of 12 and a pKa [23] of 4.1.
